One series relates to HepG2. Nature of the series: Cytotoxicity against human HepG2 cells assessed as decrease in cell viability after 72 hrs by MTT assay. The conditions noted are these: hepg2, 72 h. In general terms: Formazan colour is commonly taken as a measure of viable cells.
Series [1] relates to Trypanosoma brucei brucei. Nature of the series: Antitrypanosomal activity against trypomastigote stage of Trypanosoma brucei brucei AnTat 1.9 assessed as decrease in parasite viability after 69 hrs by Alamar Blue assay. The conditions noted are these: AnTat 1.9, 69 h. Format: functional, organism-based. In general terms: The colour change of resazurin is a common sign of viable cells or microbes.

A further series has as its system Leishmania infantum. Briefly: microbe, parasite or virus in culture. Format: functional, organism-based. The conditions noted are these: MHOM/MA/67/ITMAP-263, 48 h.
Series [2] can be described thus: Electrochemical behavior of the compound assessed as redox potential corrected toward normal hydrogen electrode at 10^-3 mol/L by cyclic voltammetry. The conditions noted are these: 1000 µM.
A further series relates to Leishmania donovani. Nature of the series: Antileishmanial activity against amastigote stage of Leishmania donovani MHOM/IN/00/DEVI infected in human THP1 cells assessed as inhibition of parasite infection after 120 hrs by Giemsa staining-based microscopic method. Type of series: functional, organism-based. The conditions noted are these: THP-1, 120 h. Put shortly:
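THP-1 cells differentiated with PMA (50 ng/mL final), 48 h at 37 °C, 6% CO2, then infected 10:1 with promastigotes acid-primed 24 h at 27 °C in Schneider 20% FCS pH 5.4. After 24 h, compounds in DMSO (<0.5% v/v) added in duplicate for 120 h. Methanol fixation and Giemsa staining; ≥200 cells counted. IC50 is the concentration halving infected macrophages, nonlinear regression, mean of three independent experiments.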

Another series has as its system THP-1. Briefly: Cytotoxicity against human THP1 cells assessed as decrease in cell viability after 72 hrs by MTT assay. Conditions: thp-1, 72 h. Format: cell-based. Put shortly:
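PMA-differentiated THP-1 (50 ng/mL final), 10⁶ cells/mL in complete RPMI, 48 h. Compounds in DMSO (<0.5% v/v) for 72 h at 37 °C. MTT 0.5 mg/mL for 2 h, formazan dissolved in DMSO, A570 with 630 nm reference. Viability expressed as percent of untreated control; doxorubicin as positive control; 50% cytotoxic concentration from dose–response curve.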

The target in another series is Albumin (Homo sapiens, UniProt P02768). Briefly: (§1) Binding affinity to human serum albumin assessed as fraction unbound after 4 hrs by LC-MS method. The conditions noted are these: isolated protein, 4 h. Format: ADME.
Series [3] concerns the target T1, serum albumin (Homo sapiens, UniProt P02768). Described as §1. Format: ADME. Conditions: human serum albumin.
Series [4] has as its target T1, serum albumin. Briefly: Binding affinity to human serum albumin after 4 hrs by LC-MS method. Format: ADME. The conditions noted are these: read-out: PB (converted).

pIC50: −log10 of the molar value.

T1 sequence (P02768 whole entry): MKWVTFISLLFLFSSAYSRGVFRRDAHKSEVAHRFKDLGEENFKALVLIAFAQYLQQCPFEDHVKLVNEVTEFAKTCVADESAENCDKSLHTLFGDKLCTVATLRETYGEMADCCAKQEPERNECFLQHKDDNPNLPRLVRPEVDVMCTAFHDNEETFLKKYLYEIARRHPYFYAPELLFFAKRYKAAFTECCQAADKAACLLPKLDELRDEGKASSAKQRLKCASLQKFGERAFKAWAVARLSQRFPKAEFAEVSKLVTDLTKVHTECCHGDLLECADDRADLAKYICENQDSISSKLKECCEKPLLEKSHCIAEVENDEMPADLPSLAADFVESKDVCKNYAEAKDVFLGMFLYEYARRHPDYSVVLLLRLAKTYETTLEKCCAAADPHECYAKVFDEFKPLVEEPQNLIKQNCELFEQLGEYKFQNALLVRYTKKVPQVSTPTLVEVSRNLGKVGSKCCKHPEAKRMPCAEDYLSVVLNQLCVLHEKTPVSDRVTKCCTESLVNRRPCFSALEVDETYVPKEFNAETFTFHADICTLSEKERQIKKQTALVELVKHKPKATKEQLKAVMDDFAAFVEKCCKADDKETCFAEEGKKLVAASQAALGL
Sequence of Albumin (P02768 whole entry): as above

In general, CC50 refers to the concentration at which the toxic effect on the cells reaches its halfway point. Usually pIC50 stands for −log10 of the IC50, conventionally taken in molar units. On to `Cn1c(=O)ccc2ccccc21`, for which, in the series with HepG2, the CC50 is above 100 µM. The figures for the pIC50 (in [1]; in the series with Leishmania infantum) were below 4.30 and below 4.00, respectively.

With `CC(=O)Nc1ccc2cccnc2c1[N+](=O)[O-]`, the Activity in series [2] is listed as -0.86 V. Further, the CC50 with HepG2 is above 100 µM. Moreover, the values for the pIC50 (in series [1]; with Leishmania infantum) were 4.97 and below 4.00, respectively.

`Cc1ccc([N+](=O)[O-])c2[nH]c(=O)ccc12`: the Activity in series [2] is -0.58 V. Besides, the CC50 in the series with HepG2 was above 100 µM. In addition, the pIC50 in series [1] was 4.54; in the series with Leishmania infantum, 4.60.

Regarding `CC(=O)Nc1ccccc1[N+](=O)[O-]`, in series [2], the Activity was -0.68 V. Further, in the series on HepG2, the CC50 was above 100 µM. Besides, the pIC50 in [1] is below 4.30; in the series with Leishmania infantum it was below 4.00.

Take `Nc1ccc2cccnc2c1[N+](=O)[O-]`: the Activity in series [2] is reported as -1.1 V. Besides, the CC50 in the series on HepG2 is above 100 µM. The values for the negative-log IC50 (pIC50) (in series [1]; in the series on Leishmania infantum) were below 4.30 and below 4.00, respectively.

Regarding `Oc1ccc2ccccc2n1`, the Activity in [2] is on record as -1.86 V. Moreover, the CC50 in the series on HepG2 is above 100 µM. Also, the values for the pIC50 (in series [1]; in the series on Leishmania infantum) were below 4.30 and below 4.00, respectively.

For the compound `O=c1cnc2cccc([N+](=O)[O-])c2[nH]1`, the Activity in series [2] is on record as -0.46 V. For the same compound, the CC50 in the series with HepG2 was determined as 125 µM. In addition, the values for the pIC50 (in [1]; in the series with Leishmania infantum) were 5.14 and 4.96, respectively.

Regarding `CSc1ccc(OCc2ncc([N+](=O)[O-])n2C)cc1` [FEXINIDAZOLE], the CC50 in the series with HepG2 is above 200 µM; in the series on THP-1, above 62.5 µM. Besides, the pIC50 in [1] was 6.40; in the series on Leishmania infantum, 5.47; in the series with Leishmania donovani it was below 4.30.

Consider `O=c1cc(Br)c2cccc([N+](=O)[O-])c2[nH]1`, for which the Activity in [2] is -0.51 V. The CC50 in the series on HepG2 was 60 µM. The pIC50 in [1] is 5.26; in the series with Leishmania infantum, 4.69.

For `Cc1ccc2ccc(=O)[nH]c2c1[N+](=O)[O-]`, in series [2], the Activity was -0.71 V. Moreover, the CC50 in the series with HepG2 is above 100 µM. The values for the pIC50 (in series [1]; with Leishmania infantum) were below 4.30 and below 4.00, respectively.

Regarding `COc1ccc([N+](=O)[O-])c2[nH]c(=O)ccc12`, in series [2], the Activity was -0.65 V. For the same compound, in the series on HepG2, the CC50 is above 100 µM. For the same compound, the pIC50 is below 4.30 in [1] and below 4.00 with Leishmania infantum.

On to `O=[N+]([O-])c1ccc2nc(O)ccc2c1`, for which the Activity in series [2] is -0.82 V. Also, in the series on HepG2, the CC50 is above 100 µM. For the same compound, the values for the pIC50 (in series [1]; in the series on Leishmania infantum) were 5.64 and below 4.00, respectively.

On to `O=[N+]([O-])c1cccc2cccnc12`, for which the Activity in series [2] is -0.84 V. The CC50 with HepG2 is above 100 µM. In addition, the pIC50 in series [1] was 4.75; in the series with Leishmania infantum, below 4.00.

With `NC(=O)N1c2ccccc2C=Cc2ccccc21` [CARBAMAZEPINE], the logFu on Albumin is -0.56. Besides, the fraction unbound at 4 h at serum albumin [3] and at serum albumin [4] was 0.276 throughout.

As for `CCCCCCCCCCCCCCCCOP(=O)([O-])OCC[N+](C)(C)C` [MILTEFOSINE], the pIC50 with Leishmania infantum was 6.10; in the series with Leishmania donovani, 5.27. Further, the CC50 in the series with THP-1 was above 40 µM.

With `C[C@@H]1[C@H](O)[C@@H](C)/C=C/C=C/C=C/C=C/C=C/C=C/C=C/[C@H](O[C@@H]2O[C@H](C)[C@@H](O)[C@H](N)[C@@H]2O)C[C@@H]2O[C@](O)(C[C@@H](O)C[C@@H](O)[C@H](O)CC[C@@H](O)C[C@@H](O)CC(=O)O[C@H]1C)C[C@H](O)[C@H]2C(=O)O` [AMPHOTERICIN B], the pIC50 in the series with Leishmania infantum was 7.22; with Leishmania donovani, 6.40. Moreover, the cytotoxic concentration (CC50) with THP-1 worked out at 3.6 µM.

In the case of `O=[N+]([O-])c1ccccc1` [NITROBENZENE], in series [2], the Activity is listed as -0.85 V. Besides, the CC50 in the series with HepG2 was above 100 µM. Moreover, the values for the pIC50 (in series [1]; in the series with Leishmania infantum) were below 4.30 and below 4.00, respectively.

On to `Cc1cc([N+](=O)[O-])c2[nH]c(=O)ccc2c1`, for which the Activity in [2] is recorded as -0.56 V. In addition, in the series with HepG2, the CC50 is above 100 µM. In addition, the figures for the pIC50 (in [1]; with Leishmania infantum) were 5.68 and 4.64, respectively.

Turning to `O=c1[nH]c2c([N+](=O)[O-])cccc2cc1Cl`, the Activity in series [2] was -0.47 V. Also, the CC50 in the series with HepG2 came out at 85 µM. Moreover, the pIC50 in [1] is 5.92; in the series with Leishmania infantum, 4.80.

In the case of `NCCOCCOCCNCc1cc(=O)[nH]c2c([N+](=O)[O-])cccc12`, the CC50 in the series on HepG2 was above 100 µM. For the same compound, the results for the pIC50 (in series [1]; with Leishmania infantum) were 5.12 and below 4.00, respectively.

In the case of `COc1cc([N+](=O)[O-])c2[nH]c(=O)ccc2c1`, in series [2], the Activity is given as -0.58 V. In addition, the CC50 in the series with HepG2 was above 100 µM. In addition, the pIC50 in [1] was below 4.30; in the series on Leishmania infantum it was below 4.00.

For the compound `COc1ccc2ccc(=O)[nH]c2c1[N+](=O)[O-]`, the Activity in series [2] is -0.75 V. Moreover, in the series on HepG2, the CC50 is above 100 µM. Also, the pIC50 in series [1] was below 4.30; with Leishmania infantum, below 4.00.

On to `COc1nc2c([N+](=O)[O-])cccc2cc1Br`, for which the Activity in series [2] is listed as -0.86 V. Also, the CC50 in the series on HepG2 was above 6.2 µM. Further, the results for the pIC50 (in [1]; in the series on Leishmania infantum) were 6.40 and below 5.21, respectively.

Take `NCCC[C@](N)(C(=O)O)C(F)F` [EFLORNITHINE, (S)-]: the CC50 in the series with HepG2 was above 100 µM. The pIC50 in series [1] was 4.80.

As to `Nc1cccc2cc(Br)c(=O)[nH]c12`, in the series with HepG2, the CC50 was above 100 µM. Further, the pIC50 (in series [1]; in the series with Leishmania infantum) was below 4.30 throughout.

With `CC(C)(C)OC(=O)NCCOCCOCCNCc1cc(=O)[nH]c2c([N+](=O)[O-])cccc12`, the half-maximal cytotoxic concentration (CC50) in the series with HepG2 was above 100 µM. In addition, the pIC50 in [1] was 5.60; in the series with Leishmania infantum, below 4.00.

Take `Cc1cc(=O)[nH]c2c([N+](=O)[O-])cccc12`: the Activity in series [2] was -0.53 V. In addition, the CC50 with HepG2 was 110 µM. Besides, the negative logarithm of the IC50 (pIC50) in series [1] was 4.68; with Leishmania infantum it was 4.99.

For `Cc1ccc(C(=O)Nc2ccc(S(=O)(=O)O)c3cc(S(=O)(=O)O)cc(S(=O)(=O)O)c23)cc1NC(=O)c1cccc(NC(=O)Nc2cccc(C(=O)Nc3cc(C(=O)Nc4ccc(S(=O)(=O)O)c5cc(S(=O)(=O)O)cc(S(=O)(=O)O)c45)ccc3C)c2)c1` [SURAMIN], in the series with HepG2, the CC50 was above 100 µM.

As for `O=c1cc(CO)c2cccc([N+](=O)[O-])c2[nH]1`, the CC50 with HepG2 is above 100 µM. Further, the results for the pIC50 (in series [1]; in the series with Leishmania infantum) were 4.42 and 4.63, respectively.

For the compound `O=[N+]([O-])c1cccc2nc(O)ccc12`, the Activity in series [2] is reported as -0.67 V. The CC50 in the series with HepG2 is above 100 µM. For the same compound, the pIC50 in series [1] is below 4.30; in the series on Leishmania infantum, below 4.00.

The values above are taken from ChEMBL document CHEMBL4152289, “Novel 8-nitroquinolin-2(1H)-ones as NTR-bioactivated antikinetoplastid molecules: Synthesis, electrochemical and SAR study” (Eur J Med Chem, 2018).
